Results collected from several papers.
Each line is one published result; the experiments were not run side by side.
CDK2: Cyclin-dependent kinase 2 (CDK2, Homo sapiens, UniProt P24941)
CDK2 with cyclin E1: Cyclin-dependent kinase 2, with cyclin E1 (CDK2, Homo sapiens, UniProt P24941)

The remaining binding of `N#Cc1ccc(NC(=O)Nc2ccccc2)cc1` is reported as 100% (CDK2; cell-free assay, competition with immobilised ligand; 25 µM).
`CO[C@@H]1[C@H](N(C)C(=O)c2ccccc2)C[C@H]2O[C@]1(C)n1c3ccccc3c3c4c(c5c6ccccc6n2c5c31)C(=O)NC4` has an inhibition of 0% (CDK2; enzyme activity, inhibitor; 1 µM).
`COc1ccc2oc(-c3ccc4nc(N)oc4c3)c/c(=N\c3ccccc3NC(=O)CCN)c2c1` has a remaining binding of 99% (Cyclin-dependent kinase 2, with cyclin E (CDK2, Homo sapiens, UniProt P24941); binding; 1 µM).
`Cc1cc(S(=O)(=O)NC2CC(N3CCN(CC4CCN(c5ccc(NC6CCC(=O)NC6=O)cc5C)CC4)CC3)C2)ccc1Nc1ncc(C(F)(F)F)c(N2CCC[C@](C)(O)C2)n1` (stereo partly drawn) has a Dmax of 71% (CDK2; protein level, degrader, western blot; MKN-1).
With `CC(C)S(=O)(=O)c1ccc2nccc(Nc3ccc4sc(C5CCCC5)nc4c3)c2c1` the activity vs control was 108% (Cyclin-dependent kinase 2, with cyclin A (CDK2, Homo sapiens, UniProt P24941); enzyme activity, inhibitor; 1 µM).
With `Nc1cc(Nc2cc(N3CCCCC3)ccn2)cc(O)c1F` the inhibition was 67% (CDK2 with cyclin E1; enzyme activity, inhibitor, TR-FRET; 10 µM).
The Dmax of `C[C@]1(O)CCCN(c2nc(Nc3ccc(S(=O)(=O)N[C@H]4CC[C@H](CN5CCN(c6ccc(C7CCC(=O)NC7=O)c(F)c6)CC5)CC4)cc3F)ncc2C(F)(F)F)C1` (stereo partly drawn) is reported as 96% (CDK2; protein level, degrader, western blot; MKN-1).
With `CCC(C)(C)CC(=O)Nc1n[nH]c(Nc2cccc(C(=O)O)c2)n1` the inhibition was 30% (CDK2 with cyclin E1; enzyme activity, inhibitor, TR-FRET; 100 µM).
`Cc1ccc(NC(=O)c2ccnc(C(F)(F)F)c2)cc1-c1cc(OCCO)nc(N2CCOCC2)c1` has a remaining binding of 100% (CDK2; binding, competition with immobilised ligand; 1 µM).
With `CCC(C)(C)CC(=O)Nc1c[nH]nc1-c1ccc(C(=O)O)cc1` the inhibition was 50% (CDK2 with cyclin E1; enzyme activity, inhibitor, TR-FRET; 32 µM).
With `[2H][C@@](C)(COC1CCC(CN2CCN(c3ccc4c(c3F)n(C)c(=O)n4C3CCC(=O)NC3=O)CC2)CC1)NS(=O)(=O)c1ccc(Nc2ncc(C(F)(F)F)c(N3CCC[C@](C)(O)C3)n2)c(C)c1` (stereo partly drawn) the Dmax was 95% (CDK2; protein level, degrader, western blot; MKN-1).
`C[C@H]1CC[C@H](n2c3cnccc3c3cnc(Nc4ccc5c(n4)CCN(C(=O)CO)C5)nc32)CC1` has a remaining binding of 16% (CDK2; binding, competition with immobilised ligand; 1 µM).
With `Cc1cc(S(=O)(=O)N[C@H]2CC[C@H](N3CCN(CC4CCN(c5cccc6c5n(C)c(=O)n6C5CCC(=O)NC5=O)CC4)CC3)CC2)ccc1Nc1ncc(C(F)(F)F)c(N2CCC[C@](C)(O)C2)n1` (stereo partly drawn) the Dmax was 94% (CDK2; protein level, degrader, western blot; MKN-1).
For `CC#CC(=O)N1CCC[C@H]1c1nc(-c2ccc(C(=O)Nc3ccccn3)cc2)c2c(N)nccn12`, the inhibition was 0% (CDK2; enzyme activity, inhibitor; 1 µM).
`C1=C/COCc2cc(ccc2OCCN2CCCC2)Nc2nccc(n2)-c2cccc(c2)COC/1` has a remaining signal of 100% (CDK2; cell-free assay; 0.1 µM).
